Active and inactive are the calls of the source. The calls are words filed in the database; no cut-off is given here.
Experiments:
[1] = molecular target: T1, Tyrosine-protein phosphatase non-receptor type 1 (Homo sapiens, UniProt P18031); test: Inhibition of recombinant PTP1B (unknown origin) using p-NPP as substrate after 30 mins by UV-spectroscopic analysis
T1 sequence (P18031 whole entry): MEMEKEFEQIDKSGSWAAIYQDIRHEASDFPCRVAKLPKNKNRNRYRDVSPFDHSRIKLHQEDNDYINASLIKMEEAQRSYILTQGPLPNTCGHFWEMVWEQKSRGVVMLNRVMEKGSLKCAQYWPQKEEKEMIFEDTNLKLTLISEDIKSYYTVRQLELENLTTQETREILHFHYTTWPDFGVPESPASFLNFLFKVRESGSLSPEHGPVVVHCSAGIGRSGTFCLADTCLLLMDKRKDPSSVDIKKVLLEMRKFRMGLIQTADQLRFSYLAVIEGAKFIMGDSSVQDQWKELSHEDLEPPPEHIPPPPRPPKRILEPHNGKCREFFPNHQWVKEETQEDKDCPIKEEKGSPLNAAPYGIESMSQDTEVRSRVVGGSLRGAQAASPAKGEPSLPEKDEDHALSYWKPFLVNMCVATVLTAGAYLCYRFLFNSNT

[2] = molecular target: T2, Tyrosine-protein phosphatase non-receptor type 1 (Homo sapiens) (UniProt P18031); test: Inhibition of recombinant PTP1B (unknown origin) at 10 uM using p-NPP as substrate after 30 mins by UV-spectroscopic analysis
T2 sequence (whole entry): T1 sequence (P18031 whole entry)

[3] = molecular target: T2, Tyrosine-protein phosphatase non-receptor type 1 (Homo sapiens); test: Competitive inhibition of PTP1B (unknown origin) using p-NPP as substrate after 30 mins by Lineweaver-Burk plot analysis
C2C12 [4] = test: Effect on total Akt in mouse C2C12 cells at 0.1 to 1 uM after 8 hrs by Western blot analysis; type: ADME, cell-based; details: c2c12, 8 h
[5] = molecular target: T3, Receptor-type tyrosine-protein phosphatase F (Homo sapiens, UniProt P10586); test: Inhibition of PTPLAR (unknown origin) at 20 ug/ml
[6] = molecular target: T3, Receptor-type tyrosine-protein phosphatase F; test: Inhibition of PTPLAR (unknown origin)
[7] = molecular target: T2, Tyrosine-protein phosphatase non-receptor type 1 (Homo sapiens); test: Binding affinity to human PTP1B (1 to 321 residues) at 50 uM by SPR assay
Homo sapiens = species: Homo sapiens; test: Selectivity ratio of IC50 for TCPTP (unknown origin) to IC50 for recombinant PTP1B (unknown origin)
C2C12 (Mus musculus) = test: Drug absorption in mouse C2C12 myotubes assessed per million cells at 10 uM after 8 hrs by HPLC analysis; details: c2c12, 8 h
[8] = molecular target: T4, Tyrosine-protein phosphatase non-receptor type 1 (Mus musculus) (UniProt P35821); test: Inhibition of PTP1B in mouse C2C12 cells assessed as increase in Akt phosphorylation at S473 residues in mouse C2C12 cells at 0.1 to 1 uM after 8 hrs by Western blot analysis; type: cell-based
T4 sequence (whole entry): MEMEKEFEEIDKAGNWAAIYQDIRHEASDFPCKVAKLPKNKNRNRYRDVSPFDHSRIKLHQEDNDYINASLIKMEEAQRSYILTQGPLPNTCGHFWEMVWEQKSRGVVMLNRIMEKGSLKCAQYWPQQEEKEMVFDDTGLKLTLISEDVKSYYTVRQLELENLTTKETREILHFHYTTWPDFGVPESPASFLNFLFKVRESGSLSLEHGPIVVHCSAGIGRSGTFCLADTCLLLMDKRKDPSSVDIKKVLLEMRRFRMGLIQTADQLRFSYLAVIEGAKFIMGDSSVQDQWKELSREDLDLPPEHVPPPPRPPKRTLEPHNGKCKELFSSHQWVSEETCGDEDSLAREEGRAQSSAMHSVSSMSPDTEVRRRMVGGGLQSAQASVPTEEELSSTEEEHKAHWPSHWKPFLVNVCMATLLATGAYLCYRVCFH

[9] = molecular target: T4, Tyrosine-protein phosphatase non-receptor type 1 (Mus musculus); test: Inhibition of PTP1B in mouse C2C12 cells assessed as increase in IRS1 phosphorylation at Y632 residues at 0.25 to 1 uM after 8 hrs by Western blot analysis; type: cell-based
[10] = Drug uptake in mouse C2C12 cells at 10 uM after 8 hrs by HPLC analysis; type: ADME, cell-based; details: c2c12, 8 h
Outline: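 C2C12 myotubes were exposed to 10 μM for 8 h, with DMSO-treated cells as the control. The medium was then removed and the cells disrupted. An equal amount of internal standard was added, cell debris was removed by filtration, and intracellular compound was quantified by HPLC.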

[11] = molecular target: T5, Tyrosine-protein phosphatase non-receptor type 2 (Homo sapiens, UniProt P17706); test: Inhibition of TCPTP (unknown origin)
T5 sequence (P17706 whole entry): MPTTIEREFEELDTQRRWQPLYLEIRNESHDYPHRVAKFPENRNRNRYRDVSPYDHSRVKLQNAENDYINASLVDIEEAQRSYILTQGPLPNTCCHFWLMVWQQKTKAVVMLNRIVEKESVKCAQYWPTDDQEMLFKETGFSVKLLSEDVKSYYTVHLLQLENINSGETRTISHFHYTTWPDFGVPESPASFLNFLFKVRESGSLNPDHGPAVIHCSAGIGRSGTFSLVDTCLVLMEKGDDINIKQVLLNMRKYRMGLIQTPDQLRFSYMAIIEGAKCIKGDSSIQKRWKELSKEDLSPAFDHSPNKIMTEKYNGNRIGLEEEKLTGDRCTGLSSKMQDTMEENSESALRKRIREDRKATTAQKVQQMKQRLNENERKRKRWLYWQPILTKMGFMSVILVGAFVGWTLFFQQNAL

[12] = molecular target: T4, Tyrosine-protein phosphatase non-receptor type 1 (Mus musculus); test: Inhibition of PTP1B in mouse C2C12 cells assessed as increase in IRbeta phosphorylation at Y1146 residues in mouse C2C12 cells at 0.1 to 1 uM after 8 hrs by Western blot analysis; type: cell-based
[13] = molecular target: T6, Tyrosine-protein phosphatase non-receptor type 11 (Homo sapiens, UniProt Q06124); test: Inhibition of SHP2 (unknown origin)
T6 sequence (Q06124 whole entry): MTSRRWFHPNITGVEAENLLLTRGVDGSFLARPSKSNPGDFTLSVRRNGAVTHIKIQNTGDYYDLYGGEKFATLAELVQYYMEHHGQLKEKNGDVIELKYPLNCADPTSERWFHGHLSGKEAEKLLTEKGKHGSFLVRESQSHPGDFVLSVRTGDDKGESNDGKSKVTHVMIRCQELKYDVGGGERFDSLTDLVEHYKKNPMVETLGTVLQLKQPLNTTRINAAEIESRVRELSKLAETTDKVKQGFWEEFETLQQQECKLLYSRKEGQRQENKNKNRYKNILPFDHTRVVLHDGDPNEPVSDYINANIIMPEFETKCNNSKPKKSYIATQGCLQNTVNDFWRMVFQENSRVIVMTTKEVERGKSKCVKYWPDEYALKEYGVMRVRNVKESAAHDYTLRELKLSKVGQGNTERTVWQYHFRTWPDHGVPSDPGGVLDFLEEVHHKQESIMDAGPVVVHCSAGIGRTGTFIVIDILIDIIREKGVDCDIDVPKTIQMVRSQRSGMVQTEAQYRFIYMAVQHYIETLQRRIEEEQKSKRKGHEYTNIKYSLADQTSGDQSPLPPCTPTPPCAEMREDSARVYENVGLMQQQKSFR

C2C12 [14] = test: Effect on total IRbeta in mouse C2C12 cells at 0.1 to 1 uM after 8 hrs by Western blot analysis; type: ADME, cell-based; details: c2c12, 8 h

T3 sequence (P10586 whole entry): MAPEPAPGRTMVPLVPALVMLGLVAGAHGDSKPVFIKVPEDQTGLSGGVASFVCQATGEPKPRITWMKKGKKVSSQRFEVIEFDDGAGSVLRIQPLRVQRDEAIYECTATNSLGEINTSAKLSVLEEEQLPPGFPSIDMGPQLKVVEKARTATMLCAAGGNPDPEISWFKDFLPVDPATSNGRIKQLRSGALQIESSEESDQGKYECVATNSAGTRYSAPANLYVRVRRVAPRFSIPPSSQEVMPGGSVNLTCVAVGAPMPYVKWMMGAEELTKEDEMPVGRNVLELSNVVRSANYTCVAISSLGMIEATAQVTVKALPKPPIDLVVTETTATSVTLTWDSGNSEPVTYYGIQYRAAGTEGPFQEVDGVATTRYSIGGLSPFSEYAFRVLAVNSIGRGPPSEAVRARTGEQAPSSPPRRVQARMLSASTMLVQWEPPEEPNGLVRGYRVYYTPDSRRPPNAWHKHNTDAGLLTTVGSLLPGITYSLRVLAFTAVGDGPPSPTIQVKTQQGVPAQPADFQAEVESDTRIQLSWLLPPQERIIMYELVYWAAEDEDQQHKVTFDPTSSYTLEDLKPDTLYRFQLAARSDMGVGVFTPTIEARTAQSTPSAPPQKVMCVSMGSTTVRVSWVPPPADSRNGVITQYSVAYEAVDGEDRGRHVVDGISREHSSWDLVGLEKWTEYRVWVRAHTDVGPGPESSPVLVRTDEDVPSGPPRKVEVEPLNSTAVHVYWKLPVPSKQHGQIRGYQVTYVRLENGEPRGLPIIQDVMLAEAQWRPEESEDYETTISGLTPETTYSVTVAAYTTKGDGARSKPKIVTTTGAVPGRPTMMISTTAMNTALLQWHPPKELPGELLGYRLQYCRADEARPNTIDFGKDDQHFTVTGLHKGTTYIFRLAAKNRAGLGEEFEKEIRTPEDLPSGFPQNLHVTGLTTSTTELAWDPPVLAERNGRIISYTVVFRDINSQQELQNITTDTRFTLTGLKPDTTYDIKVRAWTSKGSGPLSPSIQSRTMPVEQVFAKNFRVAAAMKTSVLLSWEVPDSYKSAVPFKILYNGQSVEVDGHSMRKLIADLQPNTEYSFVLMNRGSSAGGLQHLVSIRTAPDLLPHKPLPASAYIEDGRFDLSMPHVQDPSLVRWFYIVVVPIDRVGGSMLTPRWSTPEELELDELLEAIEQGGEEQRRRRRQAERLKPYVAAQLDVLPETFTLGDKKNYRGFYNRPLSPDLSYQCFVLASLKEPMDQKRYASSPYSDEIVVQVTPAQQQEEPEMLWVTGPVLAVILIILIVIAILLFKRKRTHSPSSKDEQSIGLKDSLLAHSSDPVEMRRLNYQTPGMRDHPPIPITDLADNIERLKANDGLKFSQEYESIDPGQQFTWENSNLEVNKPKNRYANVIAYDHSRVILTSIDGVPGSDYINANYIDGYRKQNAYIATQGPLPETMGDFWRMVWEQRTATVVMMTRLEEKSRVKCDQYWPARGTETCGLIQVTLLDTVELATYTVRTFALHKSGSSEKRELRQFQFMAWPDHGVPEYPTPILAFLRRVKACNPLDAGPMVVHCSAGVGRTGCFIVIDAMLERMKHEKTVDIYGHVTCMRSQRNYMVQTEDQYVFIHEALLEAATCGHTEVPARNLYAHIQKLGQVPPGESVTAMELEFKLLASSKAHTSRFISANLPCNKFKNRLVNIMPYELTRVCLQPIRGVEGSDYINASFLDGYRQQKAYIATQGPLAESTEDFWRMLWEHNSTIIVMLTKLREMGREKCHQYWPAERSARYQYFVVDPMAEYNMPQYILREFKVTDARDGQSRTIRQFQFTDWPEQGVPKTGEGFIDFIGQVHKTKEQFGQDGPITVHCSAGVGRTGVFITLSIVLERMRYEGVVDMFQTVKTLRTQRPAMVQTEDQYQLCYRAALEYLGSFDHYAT

Row | SMILES | IC50 [1] | inhibition [2] | other results
1 | O=C(OCC(COC(=O)c1ccc(O)c(O)c1)OC(=O)c1ccc(O)c(O)c1)c1ccc(O)c(O)c1 | 12.3 µM |  | 
2 | CC(C)(C)[Si](C)(C)Oc1cc(C(=O)O)cc(Br)c1O[Si](C)(C)C(C)(C)C |  | 24.2% | 
3 | O=C(OC[C@H]1OC(OC(=O)c2cc(O)c(O)c(Br)c2)[C@H](OC(=O)c2cc(O)c(O)c(Br)c2)[C@@H]1OC(=O)c1cc(O)c(O)c(Br)c1)c1cc(O)c(O)c(Br)c1 (stereo not given in full) | 0.19 µM | 96.4% | inhibition [3]: Active; Activity (C2C12 [4]): Non-Toxic; inhibition [5]: < 25%; IC50 [6]: Not Active; Activity [7]: Active; Ratio IC50 (Homo sapiens): 32; Drug absorption (C2C12 (Mus musculus)): 74 pmol; inhibition [8]: Active; inhibition [9]: Active; Drug uptake [10]: 36.9%; IC50 [11]: 5.94 µM; inhibition [12]: Active; IC50 [13]: 15.9 µM; Activity (C2C12 [14]): Non-Toxic
4 | O=C(OCCOC(=O)c1ccc(O)c(O)c1)c1ccc(O)c(O)c1 | > 20 µM |  | 
5 | COc1cc(C(=O)OCCOC(=O)c2cc(Br)c(OC)c(OC)c2)cc(Br)c1OC | > 20 µM |  | 
6 | COc1cc(C(=O)OCCOC(=O)c2cc(Br)c(O)c(OC)c2)cc(Br)c1O | > 20 µM |  | 
7 | O=C(OCCOC(=O)c1cc(O)c(O)c(Br)c1)c1cc(O)c(O)c(Br)c1 |  | 25% | 
8 | O=C(OC1OC[C@@H](OC(=O)c2ccc(O)c(O)c2)[C@H](OC(=O)c2ccc(O)c(O)c2)[C@H]1OC(=O)c1ccc(O)c(O)c1)c1ccc(O)c(O)c1 (stereo not given in full) | 3 µM |  | 
9 | O=C(OCC(COC(=O)c1cc(O)c(O)c(Br)c1)OC(=O)c1cc(O)c(O)c(Br)c1)c1cc(O)c(O)c(Br)c1 | 0.24 µM | 95.5% | inhibition [5]: < 25%; IC50 [6]: Not Active; Ratio IC50 (Homo sapiens): 8; IC50 [11]: 1.98 µM; IC50 [13]: 4.53 µM

Further lines, with some results ahead:

Row | IC50 [1] | inhibition [2] | SMILES | other results
10 |  | 43.6% | CC(C)(C)[Si](C)(C)Oc1cc(C(=O)OC[C@H]2OC(OC(=O)c3cc(Br)c(O[Si](C)(C)C(C)(C)C)c(O[Si](C)(C)C(C)(C)C)c3)[C@H](OC(=O)c3cc(Br)c(O[Si](C)(C)C(C)(C)C)c(O[Si](C)(C)C(C)(C)C)c3)[C@@H]2OC(=O)c2cc(Br)c(O[Si](C)(C)C(C)(C)C)c(O[Si](C)(C)C(C)(C)C)c2)cc(Br)c1O[Si](C)(C)C(C)(C)C (stereo not given in full) | 
11 |  | 32.8% | CC(C)(C)[Si](C)(C)Oc1cc(C(=O)OCCOC(=O)c2cc(Br)c(O[Si](C)(C)C(C)(C)C)c(O[Si](C)(C)C(C)(C)C)c2)cc(Br)c1O[Si](C)(C)C(C)(C)C | 
12 | 3.41 µM |  | COc1cc(C(=O)OC[C@H]2OC(OC(=O)c3cc(Br)c(OC)c(OC)c3)[C@H](OC(=O)c3cc(Br)c(OC)c(OC)c3)[C@@H]2OC(=O)c2cc(Br)c(OC)c(OC)c2)cc(Br)c1OC (stereo not given in full) | 
13 | 8.45 µM |  | COc1cc(C(=O)OCC(COC(=O)c2cc(Br)c(O)c(OC)c2)OC(=O)c2cc(Br)c(O)c(OC)c2)cc(Br)c1O | 
14 | 0.2 µM | 99% | O=C(O[C@@H]1OC[C@@H](OC(=O)c2cc(O)c(O)c(Br)c2)[C@H](OC(=O)c2cc(O)c(O)c(Br)c2)[C@H]1OC(=O)c1cc(O)c(O)c(Br)c1)c1cc(O)c(O)c(Br)c1 | 
15 | 1.5 µM |  | COc1cc(C(=O)OC[C@H]2OC(OC(=O)c3cc(Br)c(O)c(OC)c3)[C@H](OC(=O)c3cc(Br)c(O)c(OC)c3)[C@@H]2OC(=O)c2cc(Br)c(O)c(OC)c2)cc(Br)c1O (stereo not given in full) | 
16 |  | 12% | CC(C)(C)[Si](C)(C)Oc1cc(C(=O)OCC(COC(=O)c2cc(Br)c(O[Si](C)(C)C(C)(C)C)c(O[Si](C)(C)C(C)(C)C)c2)OC(=O)c2cc(Br)c(O[Si](C)(C)C(C)(C)C)c(O[Si](C)(C)C(C)(C)C)c2)cc(Br)c1O[Si](C)(C)C(C)(C)C | 
17 | 0.75 µM |  | COc1cc(C(=O)O[C@@H]2OC[C@@H](OC(=O)c3cc(Br)c(O)c(OC)c3)[C@H](OC(=O)c3cc(Br)c(O)c(OC)c3)[C@H]2OC(=O)c2cc(Br)c(O)c(OC)c2)cc(Br)c1O | 
18 | 2.2 µM |  | O=C(OC[C@H]1OC(OC(=O)c2ccc(O)c(O)c2)[C@H](OC(=O)c2ccc(O)c(O)c2)[C@@H]1OC(=O)c1ccc(O)c(O)c1)c1ccc(O)c(O)c1 (stereo not given in full) | 
19 |  | 41.9% | CC(C)(C)[Si](C)(C)Oc1cc(C(=O)OC2OC[C@@H](OC(=O)c3cc(Br)c(O[Si](C)(C)C(C)(C)C)c(O[Si](C)(C)C(C)(C)C)c3)[C@H](OC(=O)c3cc(Br)c(O[Si](C)(C)C(C)(C)C)c(O[Si](C)(C)C(C)(C)C)c3)[C@H]2OC(=O)c2cc(Br)c(O[Si](C)(C)C(C)(C)C)c(O[Si](C)(C)C(C)(C)C)c2)cc(Br)c1O[Si](C)(C)C(C)(C)C (stereo not given in full) | 
20 | 1.11 µM |  | COc1cc(C(=O)OC2OC[C@@H](OC(=O)c3cc(Br)c(OC)c(OC)c3)[C@H](OC(=O)c3cc(Br)c(OC)c(OC)c3)[C@H]2OC(=O)c2cc(Br)c(OC)c(OC)c2)cc(Br)c1OC (single isomer, unassigned) | Activity [7]: inactive
21 | > 20 µM |  | COc1cc(C(=O)OCC(COC(=O)c2cc(Br)c(OC)c(OC)c2)OC(=O)c2cc(Br)c(OC)c(OC)c2)cc(Br)c1OC | Activity [7]: inactive
